{"data": "Assay results from different studies", "target": "PAS domain-containing serine/threonine-protein kinase (PASK, Homo sapiens, UniProt Q96RG2)", "note": "Protocols differ between the studies behind these lines."}
{"Compound": "O=C1NC(=O)c2cc(Nc3ccc(F)cc3)c(Nc3ccc(F)cc3)cc21", "effect on": "cell-free assay", "tested at": "0.5 µM", "measurement": "remaining signal", "value": "91.3%"}
{"Compound": "CNC(=O)c1cc(Oc2ccc(NC(=O)Nc3ccc(Cl)c(C(F)(F)F)c3)cc2)ccn1", "effect on": "enzyme activity", "mode": "inhibitor", "tested at": "0.3 µM", "measurement": "inhibition", "value": "-6%"}
{"Compound": "Cc1cnc(NC2CCOCC2)nc1-n1cnc(C(=O)NC(CN)c2cc(F)cc(Cl)c2)c1 (centres unmarked)", "effect on": "enzyme activity", "mode": "inhibitor", "technique": "radiometric", "tested at": "1 µM", "measurement": "remaining activity", "value": "96%"}
{"Compound": "CC(C)(C)c1nc2c(s1)c1nc(N)ncc1c1ccc(NS(=O)(=O)c3c(F)cccc3F)c(F)c12", "effect on": "enzyme activity", "mode": "inhibitor", "technique": "radiometric", "tested at": "1 µM", "measurement": "remaining activity", "value": "99%"}
{"Compound": "Cc1ncc([N+](=O)[O-])n1C(=NO)c1ccccc1C(F)(F)F", "effect on": "enzyme activity", "mode": "inhibitor", "tested at": "10 µM", "measurement": "inhibition", "value": "11.2%"}
{"Compound": "O=C(Nc1cnn(-c2csc(C(=O)NC3COC3)c2)c1)Nc1c(F)cccc1Cl", "effect on": "enzyme activity", "mode": "inhibitor", "tested at": "5 µM", "measurement": "remaining activity", "value": "99.7%"}
{"Compound": "COc1cc2ncnc(Nc3ccc(Oc4ccccc4)c(C)c3C)c2cc1OC", "effect on": "enzyme activity", "mode": "inhibitor", "tested at": "1 µM", "measurement": "inhibition", "value": "6%"}
{"Compound": "CN1CC(Oc2cnc(C#N)cc2-c2ccn3nc(NC(=O)C4CC4)cc3c2)C1", "effect on": "enzyme activity", "mode": "inhibitor", "tested at": "1 µM", "measurement": "inhibition", "value": "-16%"}
{"Compound": "O=C1Nc2ccc(Cl)cc2C1=Cc1cc(Cl)c(O)c(Cl)c1", "effect on": "cell-free assay", "tested at": "0.5 µM", "measurement": "remaining signal", "value": "70%"}
{"Compound": "CC(C)(O)[C@H]1CC[C@H](Nc2ccc3ncc(-c4cccc(C(F)(F)F)c4)n3n2)CC1", "effect on": "enzyme activity", "mode": "inhibitor", "tested at": "1 µM", "measurement": "remaining activity", "value": "92.3%"}
{"Compound": "Cc1ccc(Nc2nccc(N(C)c3ccc4c(C)n(C)nc4c3)n2)cc1S(N)(=O)=O", "effect on": "enzyme activity", "mode": "inhibitor", "tested at": "10 µM", "measurement": "inhibition", "value": "1%"}
{"Compound": "CCCS(=O)(=O)Nc1ccc(F)c(C(=O)c2c[nH]c3ncc(-c4ccc(Cl)cc4)cc23)c1F", "effect on": "enzyme activity", "mode": "inhibitor", "tested at": "1 µM", "measurement": "inhibition", "value": "< 10%"}
{"Compound": "CCN(CC)CCNC(=O)c1c(C)[nH]c(/C=C2\\C(=O)Nc3ccc(F)cc32)c1C", "effect on": "enzyme activity", "mode": "inhibitor", "tested at": "0.3 µM", "measurement": "inhibition", "value": "-5%"}
{"Compound": "COc1cc(Cl)c(C(=O)N[C@@H](CN[C@H]2CC[C@@H](N)CC2)Cc2ccc(C#N)cc2)cc1-c1ccc(CN[C@H](C)c2ccc(C)cc2)o1", "effect on": "enzyme activity", "mode": "inhibitor", "tested at": "1 µM", "measurement": "remaining activity", "value": "72%"}
